From PubChem BioAssay
This is a sample that favours compounds with a hit; in the whole collection about 2.4% have one here.
Neddylation inh – inhibitors of cullin neddylation, primary screen, biochemical, TR-FRET, uHTS, NAE and Ubc12 | NEDD8-conjugating enzyme Ubc12 (Homo sapiens) + NEDD8-activating enzyme E1 regulatory … | actives 0.58% (n = 360,000) | AID 651699, 2012 | inhibition, % at 25 µM; in the data active = inhibition above about 36%
Rpn11 block – Rpn11 (PSMD14) deubiquitinase inhibitors, primary screen, biochemical, fluorescence polarization, uHTS. inhibition, % at 20 µM. AID 588493, 2011. human 26S proteasome, Ub4-pepOG fluorescence polarization; 20S core pre-blocked with epoxomicin. actives 0.59% (n = 360,000). 26S proteasome non-ATPase regulatory subunit 14 (Homo sapiens), O00487;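 active = inhibition at 20 µM, scaled to each plate's controls, above about 33%, limit read from the data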
Target sequence (O00487 whole entry, looked up): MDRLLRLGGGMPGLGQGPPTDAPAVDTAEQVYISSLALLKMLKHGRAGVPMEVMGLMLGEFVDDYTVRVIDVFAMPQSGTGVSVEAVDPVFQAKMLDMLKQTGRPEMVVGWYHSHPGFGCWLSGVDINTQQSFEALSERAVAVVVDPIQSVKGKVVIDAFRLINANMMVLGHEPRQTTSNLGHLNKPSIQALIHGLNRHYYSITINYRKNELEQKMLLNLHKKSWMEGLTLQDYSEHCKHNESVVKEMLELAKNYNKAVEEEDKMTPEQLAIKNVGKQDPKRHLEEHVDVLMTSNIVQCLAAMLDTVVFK
TbMetRS inhib – T. brucei MetRS inhibitors, primary screen, biochemical, luminescence | purified T. brucei MetRS, ATP depletion, Kinase-Glo luminescence | inhibition, % at 11.9 µM | actives 0.4% (n = 360,000);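 active = inhibition above a per-plate cutoff of the control wells' mean inhibition plus 3 SD, cut at about 5.5% in these data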;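 also: 0% = DMSO wells median and 100% = median of wells with control inhibitor compound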
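Dosing: 11.9 µM single point; system: parasite MetRS enzyme; technique: luminescence of leftover ATP; times: 15 min enzyme-compound preincubation, 2 h reaction, 10 min detection, 25 °C; replicates: each compound tested once; read-out basis: percent inhibition relative to median high and low control wells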
PREPL inhibitor – PREPL enzyme inhibitors, primary screen, biochemical, fluorescence polarization; Prolyl endopeptidase-like (Homo sapiens), Q4J6C6; recombinant PREPL, fluorescence polarization activity-based probe; inhibition, % at 5.96 µM; actives 0.68% (n = 320,000); AID 2751, 2010; in the data active = inhibition above about 43%;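 also: 0% = enzyme with DMSO and 100% = wells lacking enzyme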
CSN deneddyl inh – inhibitors of CSN-mediated cullin deneddylation, primary screen, biochemical, fluorescence polarization, uHTS; Purified CSN, SCF-Nedd8-OG deneddylation; actives 0.38% (n = 360,000); COP9 signalosome complex subunit 5 (Homo sapiens), Q92905; inhibition, % at 12.5 µM;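 active = pattern-corrected inhibition above about 35%, with an unprinted fluorescence ratio check between 0.5 and 1.5, limit read from the data, passing the limit was not always enough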;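 also: 0% = enzyme with substrate and 100% = substrate without enzyme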
Target sequence (Q92905 whole entry, looked up, one chain of several): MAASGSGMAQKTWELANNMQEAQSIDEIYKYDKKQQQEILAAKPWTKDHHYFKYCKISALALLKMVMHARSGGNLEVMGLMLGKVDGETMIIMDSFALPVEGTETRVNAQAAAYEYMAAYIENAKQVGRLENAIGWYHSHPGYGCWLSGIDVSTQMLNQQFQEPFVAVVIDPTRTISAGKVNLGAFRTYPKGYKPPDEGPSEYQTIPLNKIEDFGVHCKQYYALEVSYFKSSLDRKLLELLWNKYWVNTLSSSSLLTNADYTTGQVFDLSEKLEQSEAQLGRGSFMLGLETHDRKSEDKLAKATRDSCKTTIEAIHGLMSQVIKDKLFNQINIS
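Material: human Csn5 produced in HEK293T cells; Input: enzyme 0.24 nM; Reagent: SCFSkp2-Nedd8OG substrate at 10 nM final; Dosing: 12.5 µM compound; Incubation: 90 min reaction at room temperature; Detection: fluorescence polarization of the substrate; Evaluation: % inhibition of substrate cleavage by Csn5; Control set: substrate-only high control, full reaction low control.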
HNF4A DNA FP – change in binding of human HNF4A to DNA, primary screen, biochemical, fluorescence polarization, FITC-DNA | 1 h | activity change, % at 10 µM | actives 0.3% (n = 360,000); in the data active = activity change above about 30%, passing the limit was not always enough
PREPL confirm – human PREPL enzyme inhibitors, confirmation, biochemical, fluorescence polarization | shares compounds with PREPL inhibitor | recombinant PREPL, fluorescence polarization activity probe | inhibition, % at 5.96 µM | actives 67% (n = 2,000) | AID 2803, 2010; in the data active = inhibition above about 43%;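 also: 0% = protein with DMSO and 100% = wells lacking protein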
Rpn11 confirm – Rpn11 (PSMD14) deubiquitinase inhibitors, confirmation, biochemical, fluorescence polarization, single concentration | shares compounds with Rpn11 block | purified human 26S proteasome, Ub4-pepOG fluorescence polarization; proteasome pretreated with epoxomicin | inhibition, % at 20 µM | actives 29% (n = 1,900) | AID 602318, 2012
MMP-2 counter – MMP-2 enzyme inhibition, confirmation, counter-screen for RPN11 inhibitor project, biochemical, fluorescence, single concentration; shares compounds with Rpn11 block; recombinant MMP-2, FRET peptide cleavage fluorescence; inhibition, % at 20 µM; actives 4% (n = 1,900); AID 602330, 2012;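 also: human MMP-2 activated beforehand with APMA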
Thrombin FP – bovine thrombin protease inhibition, confirmation, counter-screen for Rpn11 inhibitor project, biochemical, fluorescence polarization, single concentration; actives 13% (n = 1,900); inhibition, % at 20 µM; bovine thrombin cleavage of Ub4-pepOG; shares compounds with Rpn11 block;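 active = mean inhibition at least 40% at 20 µM, or signal 3 deviations below plate average, so some actives read negative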;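 also: plate controls were thrombin with DMSO for no effect and buffer wells lacking thrombin for full effect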
* hit, by the source's call; . = no result shown; + = active, no number. Rule as the data show it, unless noted: active = inhibition above about 40%; inactive = the rest.

SMILES | Neddylation inh | Rpn11 block | TbMetRS inhib | PREPL inhibitor | CSN deneddyl inh | HNF4A DNA FP | PREPL confirm | Rpn11 confirm | MMP-2 counter | Thrombin FP
C[C@H](NC(=O)[C@@H]1CCCN1C(=O)[C@@H]1CCCN1)c1ccccc1 | -1 | . | -1 | . | -5 | 1 | . | . | . | .
Cc1c(Cl)cccc1NC(=O)COC(=O)c1c2c(nc3ccccc13)CCN(Cc1ccccc1)C2 | 38 | 61* | -1 | 51* | -10 | 4 | 46* | -22 | -20 | -4
COc1cc(/C=C(\C#N)c2nc3ccc(C)cc3[nH]2)c([N+](=O)[O-])cc1OC | -14 | 3 | 5 | 22 | 3 | 0 | . | . | . | .
COc1cc(/C=C2\SC(N3CCC(C)CC3)=NC2=O)ccc1O | -35 | 65* | 0 | 44* | 19 | 13 | 12 | 34 | -15 | 28
CCC(=O)N1CCC1(C)C(=O)Nc1ccc(OC)c(OC)c1 (centres undefined) | -1 | 1 | 0 | . | 2 | -4 | . | . | . | .
CC(=O)c1cccc(-c2ccnc3c2CC(C(=O)NCc2ccco2)O3)c1 (centres undefined) | 3 | 1 | 0 | . | -4 | -6 | . | . | . | .
CCCNC(=O)c1oc2ccc3c(c2c1C)C(=O)CC(C)(C)O3 | . | 3 | 0 | -4 | 2 | -3 | . | . | . | .
COc1ccc(C(CNC(=O)COc2cc(C)ccc2Cl)N2CCCCC2)cc1 (centres undefined) | 7 | 2 | 0 | 10 | -3 | 0 | . | . | . | .
O=C1c2ccccc2-c2onc3c(N4CCN(CCO)CC4)cc(N4CCN(C(=O)c5ccco5)CC4)c1c23 | -20 | 49* | 0 | 45* | 8 | 5 | 56* | + | -92 | +
Cc1c(CCOC(=O)C23CC4CC(CC(C)(C4)C2)C3)sc[n+]1CC(=O)c1ccccc1 | -12 | 12 | 0 | 48* | -4 | 0 | 44* | . | . | .
CCOC(=O)C1(C)CCCN(C(=O)c2cc(C)oc2C)C1 (centres undefined) | 5 | -5 | 0 | . | -7 | -4 | . | . | . | .
C[C@]12CC[C@H](O)CC1=CCC1C2CC[C@@]2(C)C1CC[C@@H]2NCc1ccccc1 (some centres undefined) | 3 | -2 | 0 | . | -1 | 1 | . | . | . | .
NC(=O)c1[nH]cnc1N=NN(CCO)Cc1ccccc1 | -5 | -5 | 0 | . | 4 | 2 | . | . | . | .
COc1ccc(-c2cc(-c3ccc(OC)c(OC)c3)n[nH]2)c(O)c1 | 25 | -8 | 0 | 46* | 0 | 1 | 29 | . | . | .
Cc1cc(O)c(C(C)C)cc1N=Cc1cc([N+](=O)[O-])ccc1O | -12 | 11 | -1 | -11 | 0 | 3 | . | . | . | .
Cc1cc(C)c(O)c(-c2cc(C(=O)Nc3cccnc3)[nH]n2)c1 | 11 | -2 | 3 | 17 | -1 | 3 | . | . | . | .
C#CCOCCOCCOCCNc1nc(N2CCN(C(=O)[C@H]([C@@H](C)CC)n3cc([C@@H](N)Cc4ccc(O)cc4)nn3)CC2)nc(N2CCN(C(=O)[C@H](Cc3cc4ccccc4[nH]3)n3cc([C@@H](N)CC(C)C)nn3)CC2)n1 | -11 | 64* | 0 | 58* | 20 | 20 | 59* | 9 | 38 | -9
N#Cc1cc(C#N)c(SCC(=O)N2CC(=O)Nc3ccccc32)nc1N | -21 | 43* | 0 | 46* | 10 | 11 | 38 | 28 | -57 | 23
O=C(O)C/C(=C\c1cc(Cl)c2c(c1)OCO2)c1nc2ccccc2s1 | 12 | -4 | 2 | 12 | 11 | -25 | . | . | . | .
COc1ccc(C(=O)Nc2ccc3nc(N4CCN(C)CC4)cc(C)c3c2)c(OC)c1 | 19 | 17 | 0 | 48* | -2 | 3 | 43 | . | . | .
Oc1nc(Nc2cccc(Cl)c2)sc1/C=C1\C=Nc2ccccc21 | 16 | 32 | 1 | 56* | 4 | 3 | 64* | . | . | .
CC(=O)c1ccc(NC(=O)CN2CCCC2)cc1 | -10 | 1 | 0 | -5 | 3 | 3 | . | . | . | .
Cc1sc2ncnc(N/N=C/c3ccc(O)cc3)c2c1C | -16 | 6 | 0 | 24 | 3 | -1 | . | . | . | .
COc1ccc(S(=O)(=O)N2CCOC2CNC(=O)C(=O)NCCCN2CCCC2=O)cc1OC (centres undefined) | -1 | -5 | 0 | . | -4 | -4 | . | . | . | .
CNC(=O)/C(C#N)=C/c1c(N2CCN(c3ccc(OC)cc3)CC2)nc2c(C)cccn2c1=O | . | 56* | -2 | 52* | 3 | -1 | 44* | -17 | -57 | 9
COc1cc(/C=C2/C(=N)N3C(=NC2=O)SN=C3S(C)(=O)=O)ccc1OC(=O)c1ccco1 | -93 | 69* | 0 | 62* | 31 | 51* | 80* | 67* | 13 | 39
